From PubChem BioAssay
Sampled rows, rich in hits. Any-hit rate of the full collection: about 2.9%.
Wee1 stabilizer: Wee1 degradation inhibitors, primary screen, cell-based, HeLa, Wee1K328M-luciferase, luminescence. hit rate 1.2% among 220,000. HeLa Luc-Wee1K328M stability; 100% = proteasome inhibitor MG132 effect. Wee1-like protein kinase (Homo sapiens), P30291. reporter increase, % at 5 µM. AID 1321, 2008;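 active means activation above the mean of all tested compounds plus 3 SD, set per screening run, cut at about 8.8% in these data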;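 further: cells exposed to compound for 20 h before luminescence read; 0% = DMSO alone and 100% = MG132 at 30 µM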
AI-2 QS mod: Vibrio harveyi AI-2 quorum sensing modulators, primary screen, JMH597 strain, luminescence/OD600 ratio; Vibrio harveyi JMH597 AI-2 luminescence/OD600 ratio, 9 h; stronger effect = lower value; strain lacks LuxN and CqsS sensors; 0 = neutral-control median; hit rate 0.4% among 300,000; activity change, % at 7.5 µM; in the data active means activity change below about -75%, passing the limit was not always enough;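 further: luminescence divided by OD600 gain over 9 h not by final OD600 alone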
Runt-CBFb FRET: inhibitors of RUNX1 Runt–CBFb binding, primary screen, biochemical, FRET, Cerulean-Runt, Venus-CBFb, uHTS; Cerulean-Runt/Venus-CBFb FRET ratio 530/480, 1 h; inhibition, % at 20 µM; hit rate 0.46% among 220,000; AID 1496, 2009;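 active means inhibition over about 50% at 20 µM in the single-dose screen, limit read from the data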;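 further: 0% = DMSO wells and 100% = excess unlabeled CBFb competitor control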
Target sequence (Q01196 whole entry, looked up): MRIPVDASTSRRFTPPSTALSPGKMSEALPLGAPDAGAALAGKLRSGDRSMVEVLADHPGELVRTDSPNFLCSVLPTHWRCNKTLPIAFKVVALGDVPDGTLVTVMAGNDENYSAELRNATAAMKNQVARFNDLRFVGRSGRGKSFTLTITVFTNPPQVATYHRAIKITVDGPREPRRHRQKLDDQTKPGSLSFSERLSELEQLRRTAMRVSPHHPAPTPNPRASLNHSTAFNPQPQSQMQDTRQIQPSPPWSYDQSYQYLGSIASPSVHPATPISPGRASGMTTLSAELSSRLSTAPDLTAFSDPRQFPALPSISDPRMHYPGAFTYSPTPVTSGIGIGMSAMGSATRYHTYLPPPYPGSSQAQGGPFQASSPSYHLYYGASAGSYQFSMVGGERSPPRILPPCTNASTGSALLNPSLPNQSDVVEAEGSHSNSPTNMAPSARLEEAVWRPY
Target sequence (Q13951 whole entry, looked up): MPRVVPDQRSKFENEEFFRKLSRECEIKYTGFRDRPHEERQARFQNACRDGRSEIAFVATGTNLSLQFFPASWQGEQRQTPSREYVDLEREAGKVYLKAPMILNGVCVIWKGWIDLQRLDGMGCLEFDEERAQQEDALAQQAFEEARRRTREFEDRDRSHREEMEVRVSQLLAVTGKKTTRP
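test system = Cerulean-Runt domain fusion protein, energy donor | probe or stimulus = Venus-CBFb binding partner, 100 nM | incubation = two 1 h room-temperature incubations shielded from light | detection = fluorescence energy transfer, 422 nm excitation, 530/480 nm emission | measure = loss of energy transfer signal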
Runt-SMMHC FRET: inhibitors of RUNX1 Runt–CBFb-SMMHC binding, primary screen, biochemical, FRET, Cerulean-Runt, Venus-CBFb-SMMHC, uHTS | Runt-related transcription factor 1 (Homo sapiens) + Core-binding factor subunit beta … | Cerulean-Runt/Venus-CBFb-SMMHC FRET ratio 530/480, 1 h | inhibition, % at 20 µM | hit rate 0.74% among 220,000;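 active means mean inhibition across duplicate retests at 20 µM reaching about 50%, limit read from the data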;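 further: 0% = DMSO wells and 100% = wells with excess untagged CBFb-SMMHC; inhibitors lower the FRET ratio by blocking Runt binding to CBFb-SMMHC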
proKLK7 act: proKLK7 zymogen activators, primary screen, biochemical, fluorescence intensity. Kallikrein-7 (Homo sapiens), P49862. purified proKLK7, EDANS-DABCYL substrate fluorescence; 100% is mature enzyme control, 0% vehicle. activation, % at 7 µM. hit rate 0.9% among 370,000. AID 652039, 2013;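 active means activation above the mean of all tested compounds plus 3 SD, computed per campaign excluding outliers beyond control limits, cut at about 13% in these data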
RanGTP-Imp inh: inhibitors of RanGTP-importin-beta interaction, primary screen, biochemical, FRET, CFP-Ran, YFP-importin-beta, homogeneous; cell-free CFP-Ran/YFP-importin-beta FRET ratio; hit rate 1.1% among 300,000; inhibition, % (test concentration not listed);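 active means more than half of the replicate wells show a fall in the fluorescence ratio signal beyond about 16%, limit read from the data, passing the limit was not always enough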;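 further: 0% = DMSO wells and 100% = Ran loaded with GDP instead of GTP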
Active calls of the source: *.

Screening CC(=O)c1cccc(NC(=O)C2CCN(S(=O)(=O)c3c(C)n[nH]c3C)CC2)c1 returned Wee1 stabilizer -3, AI-2 QS mod 22, Runt-CBFb FRET 100*, Runt-SMMHC FRET 0, proKLK7 act 0 and RanGTP-Imp inh 0.
COC(=O)N1CCc2c(sc(NC(=O)C3COc4ccccc4O3)c2C(N)=O)C1 (configuration not stated) was read as AI-2 QS mod 19, proKLK7 act -1 and RanGTP-Imp inh -1.
CC1CCC2(CC1)NC(=O)N(CC(=O)N1CCN(S(=O)(=O)c3ccccc3)CC1)C2=O (configuration not stated) was read as Wee1 stabilizer 9.7*, AI-2 QS mod -4, Runt-CBFb FRET -1, Runt-SMMHC FRET 3, proKLK7 act 0 and RanGTP-Imp inh -2.
CC(C)N1CCc2c(sc(NC(=O)c3ccc(S(=O)(=O)N4CCCCC4C)cc3)c2C(N)=O)C1 (configuration not stated) was read as AI-2 QS mod 21, proKLK7 act 6 and RanGTP-Imp inh 107*.
Screening COC(=O)C1=C(N)Oc2cc(N(C)C)ccc2C1c1ccccc1OC (configuration not stated) returned Wee1 stabilizer -1, AI-2 QS mod 16, Runt-CBFb FRET -14, Runt-SMMHC FRET -39, proKLK7 act -3 and RanGTP-Imp inh 24*.
Screening COC(=O)c1cccc(C(=O)N2CCCC(CCC(=O)N(C)CCc3ccccn3)C2)c1 (configuration not stated) returned AI-2 QS mod 19, proKLK7 act 0 and RanGTP-Imp inh 2.
Screening COc1ccc(N2C(=O)c3ccccc3C2=O)cc1 returned Wee1 stabilizer -4, AI-2 QS mod 21, proKLK7 act 1 and RanGTP-Imp inh 2.
c1ccc2[nH]c(CN3CCOCC3)nc2c1 was read as Wee1 stabilizer 1, AI-2 QS mod 14, Runt-CBFb FRET 0, Runt-SMMHC FRET 1, proKLK7 act 0 and RanGTP-Imp inh 0.
For O=C(C1CCCCC1)N1CCC2CC1c1cc(-c3ccc4c(c3)OCO4)ccc12 (configuration not stated) the results were proKLK7 act 1.
OC(CCCC(O)c1ccccc1)c1ccccc1 (configuration not stated) was read as proKLK7 act 0.
Screening Cc1ccc2cc3c(NS(=O)(=O)c4cccc5nonc45)nn(CC(C)C)c3nc2c1 returned AI-2 QS mod 20, proKLK7 act 0 and RanGTP-Imp inh -1.
`COc1ccc(N(CC(=O)NC2CC2)S(=O)(=O)c2ccccc2)cc1` gave AI-2 QS mod 23, proKLK7 act 0 and RanGTP-Imp inh 1.
For O=C(O)CCN1C(=O)C2C3CC(C2C1=O)C1C(c2ccccc2)c2sc(=O)[nH]c2SC31 (configuration not stated) the results were Wee1 stabilizer 2, AI-2 QS mod 3, Runt-CBFb FRET 12, Runt-SMMHC FRET -1, proKLK7 act 0 and RanGTP-Imp inh 21*.
Screening CC(=O)Nc1ccccc1C(=O)C(=O)Nc1ccc(C)c(C)c1 returned Wee1 stabilizer 7, AI-2 QS mod -3, Runt-CBFb FRET -2, Runt-SMMHC FRET 0, proKLK7 act 0 and RanGTP-Imp inh 1.
For Cc1ccc(-c2nn(-c3cccc(F)c3)cc2CNCc2cccnc2)o1 the results were Wee1 stabilizer -2, AI-2 QS mod 17, Runt-CBFb FRET 3, Runt-SMMHC FRET 2, proKLK7 act 5 and RanGTP-Imp inh 6.
Screening Cc1ccc(S(=O)(=O)N(C)C)cc1-n1c(SCC(=O)Nc2ccc(F)cc2)nc2ccccc2c1=O returned Wee1 stabilizer 0, AI-2 QS mod 4, Runt-CBFb FRET 1, Runt-SMMHC FRET 3, proKLK7 act -1 and RanGTP-Imp inh 2.
O=S(=O)(c1ccc(Cl)s1)N1CCCc2cccc(O)c21 was read as Wee1 stabilizer 9.2*, AI-2 QS mod 1, Runt-CBFb FRET 1, Runt-SMMHC FRET -1, proKLK7 act -1 and RanGTP-Imp inh -2.
For COc1ccccc1-c1nnc(-c2ccc(C)cc2)o1 the results were AI-2 QS mod 12, proKLK7 act 0 and RanGTP-Imp inh 7.
For Clc1ccc(-c2cc(-c3nnc4sc(Cc5cccs5)nn34)[nH]n2)cc1 the results were proKLK7 act 0.
CCc1cc2c(-c3ccccc3)cc(=O)oc2cc1OC(C)C(C)=O (configuration not stated) was read as AI-2 QS mod 12, proKLK7 act -1 and RanGTP-Imp inh -5.
COc1ccc(-c2nc3c(c(=O)n(C)c(=O)n3C)n2CC2CC(c3ccccc3)=NO2)cc1OC (configuration not stated) was read as Wee1 stabilizer 0, AI-2 QS mod 14, proKLK7 act -1 and RanGTP-Imp inh 1.
For NS(=O)(=O)c1ccc(NC(=O)COC(=O)c2cc3ccccc3cc2O)cc1 the results were Wee1 stabilizer 1, AI-2 QS mod 17, Runt-CBFb FRET -3, Runt-SMMHC FRET -8, proKLK7 act 8 and RanGTP-Imp inh 0.
For CCCn1c(=N)c(S(=O)(=O)c2ccccc2)cc2c(=O)n3cccc(C)c3nc21 the results were proKLK7 act 0 and RanGTP-Imp inh 145*.
CCOC(=O)c1ccc(-n2c(N)c(C(=O)NCC3CCCO3)sc2=S)cc1 (configuration not stated) was read as Wee1 stabilizer 0, AI-2 QS mod 10, Runt-CBFb FRET 45, Runt-SMMHC FRET 25, proKLK7 act 1 and RanGTP-Imp inh -3.
For Cc1ccc(C)c(C(=O)COC(=O)c2cccc(N3C(=O)c4c(C)nc5ccccc5c4C3=O)c2)c1 the results were Wee1 stabilizer 9.0*, AI-2 QS mod 10, Runt-CBFb FRET -3, Runt-SMMHC FRET -2, proKLK7 act -1 and RanGTP-Imp inh -2.
Screening COC(=O)Cn1c2ccccc2c2nc3ccccc3nc21 returned AI-2 QS mod -16, proKLK7 act 0 and RanGTP-Imp inh 11.
For COc1ccc(Cn2c(/C=C/c3ccccc3)nc3ccccc32)cc1 the results were Wee1 stabilizer 0, AI-2 QS mod 28, Runt-CBFb FRET 0, Runt-SMMHC FRET -4, proKLK7 act -3 and RanGTP-Imp inh 28*.
For Cc1nnc(NC(=O)c2ccc(S(=O)(=O)N3CCCCC3C)cc2)o1 (configuration not stated) the results were AI-2 QS mod 30, proKLK7 act 0 and RanGTP-Imp inh 4.
